# Results taken from ChEMBL document CHEMBL4765448, “Multiple biological active 4-aminopyrazoles containing trifluoromethyl and their 4-nitroso-precursors: Synthesis and evaluation” (Eur J Med Chem, 2020).
# Values joined by “and” are separate entries in the source; they are usually repeats but may differ in a detail not shown here. Identical values can stand only once. Active and inactive are the calls of the source. No cut-off for these calls is given here.
# Assays:
# NHDF = assay: Cytotoxicity against HDF cells; format: cell-based, Homo sapiens
# Erythrocyte [1] = assay: Antioxidant activity in human erythrocytes assessed as protection against AAPH-induced hemolysis at 400 uM preincubated for 20 mins followed by AAPH addition and measured after 2 hrs by spectrophotometric method relative to control; format: functional; details: time 140 min, 2.333 h
# In short: (§1)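 Erythrocyte hemolysis assay with AAPH as the free-radical initiator, testing 50 and 400 µM. Results are expressed as relative protection of membranes against oxidative damage, each the mean of two independent experiments.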
# Pseudomonas aeruginosa = assay: Antibacterial activity against Pseudomonas aeruginosa; format: functional
# Trichophyton violaceum = assay: Antifungal activity against Trichophyton violaceum; format: functional
# Microsporum canis = assay: Antifungal activity against Microsporum canis; format: functional
# Neisseria gonorrhoeae = assay: Antibacterial activity against Neisseria gonorrhoeae; format: functional
# Streptococcus pyogenes = assay: Antibacterial activity against Streptococcus pyogenes; format: functional
# [2] = Selectivity index, ratio of IC50 for HDF cells to IC50 for human HeLa cells; format: toxicity; details: HDF cells versus HeLa cells, read-out: Ratio IC50
# Serratia marcescens = assay: Antibacterial activity against Serratia marcescens; format: functional
# Candida albicans = assay: Antifungal activity against Candida albicans; format: functional
# HeLa = assay: Cytotoxicity against human HeLa cells; format: functional, cell-based
# Staphylococcus aureus = assay: Antibacterial activity against Staphylococcus aureus; format: functional
# Shigella flexneri = assay: Antibacterial activity against Shigella flexneri; format: functional
# Trichophyton rubrum = assay: Antifungal activity against Trichophyton rubrum; format: functional
# [3] = tested on: Mycobacterium tuberculosis; assay: Antitubercular activity against Mycobacterium tuberculosis H37Rv; format: functional
# In short: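 Mycobacterium tuberculosis strain H37Rv; minimum inhibitory concentration (MIC) taken as the lowest level needed to inhibit bacterial growth; isoniazid and pyrazinamide served as reference drugs.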
# Klebsiella pneumoniae = assay: Antibacterial activity against Klebsiella pneumoniae; format: functional
# [4] = Antioxidant activity assessed as ABTS radical scavenging activity measured after 1 hr by UV-vis spectrophotometric method; format: functional
# In short: (§2)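 ABTS cation-radical decolorization was read spectrophotometrically as the fall in absorbance after 1 h. Trolox was the reference. TEAC was taken as the ratio of concentration-response slopes, test/Trolox, and IC50 was also derived. Data are mean ± SEM, n = 3.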
# Escherichia coli = assay: Antibacterial activity against Escherichia coli; format: functional
# Proteus vulgaris = assay: Antibacterial activity against Proteus vulgaris; format: functional
# Citrobacter braakii = assay: Antibacterial activity against Citrobacter braakii; format: functional
# [5] = tested on: Trichophyton interdigitale; assay: Antifungal activity against Trichophyton mentagrophytes var. interdigitale; format: functional
# Rattus norvegicus [6] = assay: Analgesic activity in rat assessed as prolongation of latency period at 15 mg/kg, ip measured after 1 hr by hot-plate test relative to control; format: functional
# In short: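 Hot-plate test in rats. Compounds were given by intraperitoneal injection. Latency was read at 1 h and, for some compounds, also at 2 h after dosing. Results are expressed as % prolongation of the latent period versus vehicle-treated control. Significance was given as p-values.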
# Trichophyton tonsurans = assay: Antifungal activity against Trichophyton tonsurans; format: functional
# Epidermophyton floccosum = assay: Antifungal activity against Epidermophyton floccosum; format: functional
# Nannizzia gypsea = assay: Antifungal activity against Trichophyton gypseum; format: functional
# Rattus norvegicus [7] = assay: Antiinflammatory activity in rat model of carrageenan-induced paw edema assessed as inhibition of hind paw swelling at 15 mg/kg, ip measured after 1 hr relative to control; format: functional
# Erythrocyte [8] = assay: Antioxidant activity in human erythrocytes assessed as protection against AAPH-induced hemolysis at 50 uM preincubated for 20 mins followed by AAPH addition and measured after 2 hrs by spectrophotometric method relative to control; format: functional; details: time 140 min, 2.333 h; in short: as §1
# [9] = Antioxidant activity assessed as trolox equivalent of ABTS radical scavenging activity measured after 1 hr by UV-vis spectrophotometric method; format: functional; in short: as §2
# Rattus norvegicus [10] = assay: Antiinflammatory activity in rat model of carrageenan-induced paw edema assessed as inhibition of hind paw swelling at 15 mg/kg, ip measured after 3 hrs relative to control; format: functional
# [11] = Antioxidant activity assessed as AAPH scavenging activity by measuring residual fluorescence at 50 uM measured at 1 min interval for 30 mins by ORAC fluorescein assay relative to control; format: functional
# In short: (§3)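 ORAC-FL assay with fluorescein as the probe and AAPH as the peroxyl radical generator. The loss of fluorescence over time was followed, and the result is given as % fluorescence restored at 10 and 50 µM. Each value is the mean of two independent experiments.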
# [12] = Antioxidant activity assessed as AAPH scavenging activity by measuring residual fluorescence at 10 uM measured at 1 min interval for 30 mins by ORAC fluorescein assay relative to control; format: functional; in short: as §3
# Rattus norvegicus [13] = assay: Antiinflammatory activity in rat model of carrageenan-induced paw edema assessed as inhibition of hind paw swelling at 15 mg/kg, ip measured after 5 hrs; format: functional, organism-based
# [14] = Homo sapiens, HeLa, read-out: IC50
# [15] = Homo sapiens, NHDF, read-out: IC50
compound,measurement,setting,value
Cl.Nc1c(C(F)(F)F)n[nH]c1-c1ccccc1,IC50,NHDF; nhdf,Not Active
same,fold change (FC),Erythrocyte [1],0.01
same,MIC,Pseudomonas aeruginosa,> 250 µg/mL
same,MIC,Trichophyton violaceum,> 200 µg/mL
same,MIC,Microsporum canis,> 200 µg/mL
same,MIC,Neisseria gonorrhoeae,62.5 µg/mL
same,MIC,Streptococcus pyogenes,> 250 µg/mL
same,selectivity ratio,[2],> 53.8
same,MIC,Serratia marcescens,> 250 µg/mL
same,MIC,Candida albicans,> 200 µg/mL
same,IC50,HeLa; [14],1.86 µM
same,MIC,Staphylococcus aureus,> 250 µg/mL
same,MIC,Shigella flexneri,> 250 µg/mL
same,MIC,Trichophyton rubrum,> 200 µg/mL
same,MIC,[3],6.2 µg/mL
same,MIC,Klebsiella pneumoniae,> 250 µg/mL
same,IC50,[4],41.8 µM
same,MIC,Escherichia coli,> 250 µg/mL
same,MIC,Proteus vulgaris,> 250 µg/mL
same,MIC,Citrobacter braakii,> 250 µg/mL
same,MIC,[5],> 200 µg/mL
same,Activity,Rattus norvegicus [6],91.8%
same,MIC,Trichophyton tonsurans,> 200 µg/mL
same,MIC,Epidermophyton floccosum,> 200 µg/mL
same,MIC,Nannizzia gypsea,> 200 µg/mL
same,inhibition in vivo at 15 mg/kg,Rattus norvegicus [7],44.8%
same,fold change (FC),Erythrocyte [8],1.03
OC(Cn1cncn1)(Cn1cncn1)c1ccc(F)cc1F [FLUCONAZOLE],MIC,Trichophyton violaceum,100 µg/mL
same,MIC,Microsporum canis,100 µg/mL
same,MIC,Candida albicans,> 100 µg/mL
same,MIC,Trichophyton rubrum,6.25 µg/mL
same,MIC,[5],> 100 µg/mL
same,MIC,Trichophyton tonsurans,> 100 µg/mL
same,MIC,Nannizzia gypsea,12.5 µg/mL
Cc1c(C)c2c(c(C)c1O)CCC(C)(C(=O)O)O2 (stereo unspecified) [TROLOX],IC50,[4],20.1 µM
same,Activity,[9],1 equiv
CCC(C)n1ncn(-c2ccc(N3CCN(c4ccc(OCC5COC(Cn6cncn6)(c6ccc(Cl)cc6Cl)O5)cc4)CC3)cc2)c1=O (stereo unspecified) [ITRACONAZOLE],MIC,Trichophyton violaceum,0.19 µg/mL
same,MIC,Microsporum canis,> 100 µg/mL
same,MIC,Candida albicans,> 100 µg/mL
same,MIC,Trichophyton rubrum,0.06 µg/mL
same,MIC,[5],0.095 µg/mL
same,MIC,Trichophyton tonsurans,0.19 µg/mL
same,MIC,Epidermophyton floccosum,0.19 µg/mL
same,MIC,Nannizzia gypsea,0.06 µg/mL
O=C1O[C@H]([C@@H](O)CO)C(O)=C1O [ASCORBIC ACID],IC50,[4],21.6 µM
Cc1c(N(C)CS(=O)(=O)O)c(=O)n(-c2ccccc2)n1C [METAMIZOLE],inhibition,Rattus norvegicus [10],inactive
same,Activity,Rattus norvegicus [6],59.8%
same,inhibition,Rattus norvegicus [7],inactive
CN[C@@H]1[C@H](O)[C@H](NC)[C@H]2O[C@@]3(O)C(=O)C[C@@H](C)O[C@H]3O[C@@H]2[C@H]1O [SPECTINOMYCIN],MIC,Pseudomonas aeruginosa,2.5 µg/mL
same,MIC,Neisseria gonorrhoeae,15.6 µg/mL
same,MIC,Serratia marcescens,15.6 µg/mL
same,MIC,Staphylococcus aureus,31.2 µg/mL
same,MIC,Shigella flexneri,7.8 µg/mL
same,MIC,Klebsiella pneumoniae,15.6 µg/mL
same,MIC,Escherichia coli,15.6 µg/mL
same,MIC,Proteus vulgaris,1.25 µg/mL
same,MIC,Citrobacter braakii,31.2 µg/mL
COc1cccc2c1C(=O)c1c(O)c3c(c(O)c1C2=O)C[C@@](O)(C(=O)CO)C[C@@H]3O[C@H]1C[C@H](N)[C@H](O)[C@H](C)O1 [DOXORUBICIN],IC50,NHDF; [15],2.72 µM
same,IC50,HeLa; [14],4.25 µM
NC(=O)c1cnccn1 [PYRAZINAMIDE],MIC,[3],12.5 µg/mL
NNC(=O)c1ccncc1 [ISONIAZID],MIC,[3],0.15 µg/mL
Cc1ccc(-c2c(N)c(C(F)(F)F)nn2-c2ccc(S(N)(=O)=O)cc2)cc1.Cl,fold change (FC),Erythrocyte [1],1.17
same,MIC,Pseudomonas aeruginosa,> 250 µg/mL
same,MIC,Trichophyton violaceum,> 200 µg/mL
same,MIC,Microsporum canis,200 µg/mL
same,MIC,Neisseria gonorrhoeae,250 µg/mL
same,MIC,Streptococcus pyogenes,> 250 µg/mL
same,Activity,[11],47.1%
same,MIC,Serratia marcescens,> 250 µg/mL
same,MIC,Candida albicans,> 200 µg/mL
same,MIC,Staphylococcus aureus,> 250 µg/mL
same,Activity,[12],14.6%
same,MIC,Shigella flexneri,> 250 µg/mL
same,MIC,Trichophyton rubrum,200 µg/mL
same,MIC,Klebsiella pneumoniae,> 250 µg/mL
same,MIC,Escherichia coli,> 250 µg/mL
same,MIC,Proteus vulgaris,> 250 µg/mL
same,Activity,Rattus norvegicus [13],Active
same,MIC,Citrobacter braakii,> 250 µg/mL
same,MIC,[5],200 µg/mL
same,Activity,Rattus norvegicus [6],inactive
same,MIC,Trichophyton tonsurans,> 200 µg/mL
same,MIC,Epidermophyton floccosum,200 µg/mL
same,MIC,Nannizzia gypsea,> 200 µg/mL
same,fold change (FC),Erythrocyte [8],1.18
CC[C@@]1(O)C(=O)OCc2c1cc1n(c2=O)Cc2cc3ccccc3nc2-1 [CAMPTOTHECIN],IC50,NHDF; [15],5.38 µM
same,selectivity ratio,[2],3.24
same,IC50,HeLa; [14],1.66 µM
Cn1nc(C(F)(F)F)c(N)c1-c1ccco1,Activity,Rattus norvegicus [13],Active
same,Activity,[9],0.04 equiv
CS(=O)(=O)c1ccc(-n2nc(C(F)(F)F)c(N)c2-c2ccccc2)cc1.Cl,IC50,NHDF; nhdf,Not Active
same,MIC,Pseudomonas aeruginosa,> 250 µg/mL
same,MIC,Neisseria gonorrhoeae,250 µg/mL
same,MIC,Streptococcus pyogenes,> 250 µg/mL
same,MIC,Serratia marcescens,> 250 µg/mL
same,IC50,HeLa; hela,Not Active
same,MIC,Staphylococcus aureus,> 250 µg/mL
same,MIC,Shigella flexneri,> 250 µg/mL
same,MIC,Klebsiella pneumoniae,> 250 µg/mL
same,MIC,Escherichia coli,> 250 µg/mL
same,MIC,Proteus vulgaris,> 250 µg/mL
same,Activity,Rattus norvegicus [13],Active
same,MIC,Citrobacter braakii,> 250 µg/mL
same,Activity,[9],inactive
Nc1c(C(F)(F)F)n[nH]c1-c1ccccc1,Activity,[11],60.2% and 62.8%
same,inhibition,Rattus norvegicus [10],inactive
same,Activity,HeLa,Dose-dependent effect
same,Activity,[12],63.1% and 59.7%
same,Activity,Rattus norvegicus [13],Active
same,Activity,[9],0.58 equiv and 1.35 equiv
O=c1c(O)c(-c2ccc(O)c(O)c2)oc2cc(O)cc(O)c12 [QUERCETIN],fold change (FC),Erythrocyte [1],0.045
same,Activity,[11],90%
same,Activity,[12],87.6%
same,fold change (FC),Erythrocyte [8],0.023
Cc1ccc(-c2[nH]nc(C(F)(F)F)c2N)cc1,IC50,[4],13.4 µM
same,Activity,Rattus norvegicus [13],Active
same,Activity,[9],1.43 equiv
Nc1c(C(F)(F)F)n[nH]c1-c1cccs1,Activity,[11],14% and 21.8%
same,Activity,[12],52.5% and 52.6%
same,Activity,Rattus norvegicus [13],Active
same,Activity,[9],1.22 equiv and 1.1 equiv
Cl.Cn1nc(C(F)(F)F)c(N)c1-c1cccs1,IC50,NHDF; nhdf,Not Active
same,MIC,Pseudomonas aeruginosa,> 250 µg/mL
same,MIC,Trichophyton violaceum,> 200 µg/mL
same,MIC,Microsporum canis,> 200 µg/mL
same,MIC,Neisseria gonorrhoeae,> 250 µg/mL
same,MIC,Streptococcus pyogenes,> 250 µg/mL
same,selectivity ratio,[2],> 2.05
same,MIC,Serratia marcescens,> 250 µg/mL
same,MIC,Candida albicans,> 200 µg/mL
same,Activity,HeLa,Dose-dependent effect
same,IC50,HeLa; [14],48.7 µM
same,MIC,Staphylococcus aureus,> 250 µg/mL
same,MIC,Shigella flexneri,> 250 µg/mL
same,MIC,Trichophyton rubrum,> 200 µg/mL
same,MIC,[3],12.5 µg/mL
same,MIC,Klebsiella pneumoniae,> 250 µg/mL
same,MIC,Escherichia coli,> 250 µg/mL
same,MIC,Proteus vulgaris,> 250 µg/mL
same,Activity,Rattus norvegicus [13],Active
same,MIC,Citrobacter braakii,> 250 µg/mL
same,MIC,[5],200 µg/mL
same,MIC,Trichophyton tonsurans,> 200 µg/mL
same,MIC,Epidermophyton floccosum,> 200 µg/mL
same,MIC,Nannizzia gypsea,> 200 µg/mL
same,Activity,[9],0.1 equiv
